Here are results for 36 sequences from the array DNA melting data of Ke et al. (doi:10.1101/2024.01.08.574731).

A short description of data set [1]: melting temperature; fluorescence melt of hairpins on a sequencing array, two-state fit, raised by 9.35 °C to match UV melts. The following applies: sodium 0.088 M. In a few lines: (§1)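 Melting temperature and folding enthalpy were obtained by bootstrapped two-state fitting. Fits used Cy3 fluorescence of library hairpins with annealed Cy3 and quencher oligos on a sequenced MiSeq flow cell, imaged in 50 mM Na-HEPES pH 8.0, 25 mM NaCl in 2.5 °C steps up to 60 °C and normalised to pre-quench Cy3 and control constructs. Four replicates were combined by inverse-variance weighting, and fitted temperatures were raised by 9.35 °C to match UV melts.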

The nature of data set [2]: folding enthalpy; higher = less favourable; fluorescence melt of hairpins on a sequencing array, two-state fit. The following applies: sodium 0.088 M. In a few lines:
as §1

Turning to GCCAGGCGAAAGCTGGGC (((..((....))..))), the Tm in data set [1] turned out to be 62.9 °C. Also, the folding enthalpy in data set [2] is -27.1 kcal/mol.
Taken in the same sequence, the figures for GCCAGGGAAACCTGGC ((((((....)))))) were 69.2 °C and -37.4 kcal/mol.
In the same order, the values of GCCAGGGGAAACCCCAGC ((..(((....)))..)) are 38.3 °C and -21.5 kcal/mol.
Taken in the same sequence, the figures for GCCAGTACGAAAGTAGGC (((..(((....)))))) were 43.4 °C and -23.8 kcal/mol.
Consider GCCAGTCGAAAGACCGGC (((.(((....))).))), for which the Tm in data set [1] worked out at 55.3 °C. Further, the folding enthalpy in data set [2] is -36.4 kcal/mol.
Taken in the same sequence, the figures for GCCATAGCGAAAGCTGGC (((..(((....)))))) were 56.5 °C and -25.5 kcal/mol.
In the same order, the values of GCCATAGGAAACTACGGC (((.(((....))).))) are 40.6 °C and -29.9 kcal/mol.
Consider GCCATAGGAAACTATGAC (.(((((....))))).), for which, in data set [1], the Tm amounted to 34.1 °C. Also, the folding enthalpy in data set [2] is -18.2 kcal/mol.
For the sequence GCCATCGAAAGATCGGC ((((((....))).))), the Tm in data set [1] came out at 48.2 °C. The folding enthalpy in data set [2] was -24.7 kcal/mol.
Taken in the same sequence, the figures for GCCATCGAAAGATGTGGC ((((((....)))..))) were 46.6 °C and -23.4 kcal/mol.
In the same order, the values of GCCATCGGAAACAATGGC (((((.(....).))))) are 44.7 °C and -29.6 kcal/mol.
Taken in the same sequence, the figures for GCCATCGGAAACGATAGC ((.((((....)))).)) were 45 °C and -21.6 kcal/mol.
GCCATCGGAAACGGTGGC ((((.((....)).)))): in data set [1], the Tm is 59.3 °C. In data set [2], the folding enthalpy is -46.7 kcal/mol.
In the same order, the values of GCCATGCGAAAGCAATGC ((..(((....)))..)) are 41.3 °C and -12.6 kcal/mol.
Turning to GCCATGCGAAAGCACCGC ((..(((....)))..)), the Tm in data set [1] stood at 24.1 °C. In data set [2], the folding enthalpy is -8.84 kcal/mol.
In the same order, the values of GCCATGCGAAAGCACTGC ((..(((....)))..)) are 31.8 °C and -10.4 kcal/mol.
In the same order, the values of GCCATGCGAAAGCAGCGC ((..(((....)))..)) are 47 °C and -17.2 kcal/mol.
Taken in the same sequence, the figures for GCCATGCGAAAGCAGTGC ((..(((....)))..)) were 39.7 °C and -15.2 kcal/mol.
Consider GCCATGCGAAAGCATCGC ((.((((....)))).)), for which the Tm in data set [1] was 49.5 °C. Further, the folding enthalpy in data set [2] was -18.1 kcal/mol.
In the same order, the values of GCCATGCGAAAGCTTAGC ((.(.((....)).).)) are 28 °C and -13.1 kcal/mol.
In the same order, the values of GCCATGGAAACATGGC ((((((....)))))) are 67.7 °C and -34 kcal/mol.
Take GCCATGGGAAACTGTGGC ((((..(....)..)))): in data set [1], the Tm was found to be 47.1 °C. Moreover, the folding enthalpy in data set [2] was -28.2 kcal/mol.
In the same order, the values of GCCATTGAAAAATGGC ((((((....)))))) are 58.4 °C and -39.8 kcal/mol.
Taken in the same sequence, the figures for GCCATTGGAAACAACGGC (((.(((....))).))) were 43 °C and -33.1 kcal/mol.
In the same order, the values of GCCATTGGAAACAATGGC (((((((....))))))) are 67.5 °C and -43.9 kcal/mol.
In the case of GCCCAACGAAAGTTCGGC (((.(((....))).))), the Tm in data set [1] turned out to be 45.5 °C. In addition, the folding enthalpy in data set [2] is -29.9 kcal/mol.
Taken in the same sequence, the figures for GCCCAAGAAATTGGGC ((((((....)))))) were 63.1 °C and -33.3 kcal/mol.
In the same order, the values of GCCCAAGGAAACTTAGGC (((.(((....))).))) are 35.4 °C and -21.9 kcal/mol.
GCCCACCGAAAGGTAGGC (((.(((....))).))): in data set [1], the Tm is 55.5 °C. The folding enthalpy in data set [2] was -38 kcal/mol.
In the same order, the values of GCCCACCGAAAGGTGGC (((.(((....)))))) are 62.3 °C and -9.61 kcal/mol.
In the same order, the values of GCCCACGAAAGTGACGGC ((((((....)))..))) are 49.6 °C and -19.9 kcal/mol.
Consider GCCCACGAAAGTGTCGGC ((((((....)))..))), for which, in data set [1], the Tm was 48.4 °C. Moreover, the folding enthalpy in data set [2] is -19.6 kcal/mol.
In the same order, the values of GCCCACGGAAACGTGGAC (.(((((....))))).) are 50.6 °C and -14.1 kcal/mol.
Taken in the same sequence, the figures for GCCCAGCGAAAGCCGTGC ((.(.((....)).).)) were 27.1 °C and -7.02 kcal/mol.
Taken in the same sequence, the figures for GCCCAGCGAAAGCGCGGC (((..((....))..))) were 61.9 °C and -22.1 kcal/mol.
For the sequence GCCCAGCGAAAGCGTGGC (((..((....))..))), the Tm in data set [1] is 62.4 °C. The folding enthalpy in data set [2] was -23 kcal/mol.
